Screening data (PubChem BioAssay)
Rows were chosen to be rich in hits. Some 3% of all compounds tested hit in one or more screens of this group.
Cl transport mod: KCC2 (human) Cl- transport modulation. Q9H2X9. KCC2 cells, thallium flux FluoZin-2 fluorescence. B-score of Tl+ flux slope (higher = more flux/activation; lower = inhibition) at 10 µM. actives 2.2% (n = 190,000);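 active = thallium flux slope and its plate-corrected score both differing from the plate sample mean at a set confidence after two filtering rounds, in either direction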;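 also: slope of fluorescence scaled to starting intensity during 10 to 20 s after thallium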
PKD1 inh: blocks activity of human protein kinase D1 | Q15139 | PKD1 kinase fluorescence polarization assay | inhibition, % (concentration not given with the values) | actives 0.056% (n = 200,000) | AID 797; in the data active = inhibition above about 50%
Rad51 HR inh: blocks human Rad51 in homologous recombination | actives 0.085% (n = 200,000) | hRad51 DNA strand exchange, fluorescence dequenching | inhibition, % at 10 µM | AID 1385;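 active = inhibition above 40% at the single screening dose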
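Material: hRad51 filaments on single-stranded DNA; Reagent: Donor/quencher-labelled 47-bp dsDNA substrate; Compound: 10 µM final, single point; Schedule: 37 °C 15-min filament assembly, 30-min compound preincubation, 15-min exchange; Technique: FRET fluorescence, excitation 485 nm, emission 520 nm; Benchmarks: control wells and blank wells on each plate.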
ROMK mod: modulates human ROMK potassium channel activity | P48048 | Tet-inducible ROMK, thallium flux fluorescence; actives lie on both sides | B-score at 10 µM | actives 2% (n = 130,000) | AID 1918;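 active = signal ratio slope over the read window, or its plate-corrected B-score, at least 3 SD from the plate mean, either direction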;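 also: B-score of the F/F0 ratio slope over 7 to 12 s after thallium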
KCC2 sec1: KCC2 (human) modulation, secondary assay | AID 1713 | actives 15% (n = 3,700) | HEK293-KCC2, thallium flux, FluoZin2 fluorescence; active compounds read high | normalised thallium flux (F/F0 slope) at 10 µM | shares compounds with Cl transport mod;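 active = thallium flux slope above the same plate's solvent-only control mean plus 3 SD; inconclusive = the two replicate wells disagree; inactive = no significant difference from solvent-only control wells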
KCC2 bumet counter: bumetanide-insensitive thallium flux in KCC2 cells with ouabain, counter-screen. shares compounds with Cl transport mod. HEK293-KCC2 + bumetanide/ouabain, thallium flux FluoZin2; active compounds read high. normalized thallium flux at 10 µM. actives 49% (n = 3,700). AID 1714;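 active = thallium entry rate above the same plate's blocked-transporter control wells by more than 3 SD; inconclusive = the two repeat wells disagree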;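 also: raw slope of fluorescence over initial fluorescence between 10 and 20 s after thallium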
KCC2 sec2: confirmation of human KCC2 transport modulators | shares compounds with Cl transport mod | HEK293-KCC2, thallium flux FluoZin2 fluorescence; actives lie on both sides; F/F0 rise rate, 10–20 s post-thallium | normalized thallium flux at 10 µM | actives 23% (n = 3,700) | AID 1715;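 active = thallium flux slope more than 3 SD above or below the plate's solvent-only control mean, mostly below; inconclusive = the two repeat wells disagreed; inactive = no significant shift from solvent-only controls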
HEK counter1: counter-screen for KCC2 modulators: effect in parental HEK293 cells. shares compounds with Cl transport mod. thallium flux FluoZin2, ouabain; baseline-ratio fluorescence slope, 10–20 s after thallium. thallium flux rate (normalised fluorescence) at 10 µM. actives 46% (n = 3,700). AID 1716;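 active = thallium flux rate significantly above the same plate's solvent-only control wells, beyond their mean plus 3 SD; inconclusive = the two replicate wells gave conflicting results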
KCC2 ouabain: confirmation of human KCC2 modulators with ouabain; shares compounds with Cl transport mod; HEK293-KCC2, thallium flux FluoZin2 fluorescence; bidirectional: low = inhibitor, high = activator; raw Tl+ flux slope (below DMSO = inhibition, above = activation) at 10 µM; actives 48% (n = 3,700);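 active = thallium flux slope beyond 3 SD from same-plate DMSO control mean in most replicates, usually higher, sometimes lower; inconclusive = repeat tests gave conflicting results; inactive = no significant difference from controls in most replicates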;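 also: slope of initial-normalized fluorescence between seconds 10 and 20 after thallium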
HEK counter2: parental HEK flux effect, counter-screen 2. shares compounds with Cl transport mod. thallium flux slope at 10 µM. actives 33% (n = 3,700). AID 1718. HEK293 parental, thallium flux FluoZin-2 fluorescence slope;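 active = thallium flux slope above the same plate's solvent-control mean plus 3 SD in both duplicate wells; inconclusive = duplicate wells that disagreed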;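 also: run without ouabain in cells lacking the KCC2 cotransporter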
A number is an active result; . = inactive; ? = inconclusive; / = no result shown.

SMILES	Cl transport mod	PKD1 inh	Rad51 HR inh	ROMK mod	KCC2 sec1	KCC2 bumet counter	KCC2 sec2	HEK counter1	KCC2 ouabain	HEK counter2
N#Cc1nc(-c2cccs2)oc1N1CCN(Cc2ccccc2)CC1	/	.	.	.	.	?	0.023	.	.	.
CCOC(=O)CNC(=O)CSc1nc2sc(C)c(C)c2c(=O)n1C	/	.	.	.	.	0.0185	.	0.0174	0.0266	0.0209
S=c1[nH]nc(-c2ccccn2)n1/N=C/c1ccc(-c2ccccc2Br)o1	84.4	.	.	.	.	0.135	0.168	0.138	0.136	0.155
O=C(CSc1ccccc1C(=O)NCc1ccccc1)NC12CC3CC(CC(C3)C1)C2	-3.61	.	.	/	?	?	0.0216	.	?	.
O=C1c2cccc(OCC(=O)N3CCCc4ccccc43)c2CCN1Cc1cccnc1	.	.	.	.	/	/	/	/	/	/
Cc1cc2ccccc2n1CCNC(=O)C1CCCC1	.	.	/	/	/	/	/	/	/	/
O=C(NC(=S)N1CCN(C2CCCCC2)CC1)c1ccccc1	35	.	.	.	0.033	0.053	0.047	0.03	0.038	0.035
CC(OC(=O)c1cc2sccc2n1C)C(=O)NCCc1ccccc1 (stereo not drawn)	-5.61	.	.	/	.	?	?	.	0.0139	.
Cc1ccc(-c2nc3c(c(=O)[nH]c(=O)n3Cc3ccccc3)n2C)s1	.	/	.	.	/	/	/	/	/	/
Cc1[nH]n(-c2ccccc2)c(=O)c1/C=N/N1C(=O)c2cccc3cccc(c23)C1=O	24.5	.	.	.	?	0.0198	0.045	0.0169	0.0322	0.0166
Cn1nnnc1SCC(=O)NC1CCCc2ccccc21 (stereo not drawn)	.	.	.	.	/	/	/	/	/	/
CCSc1nnnn1-c1ccccc1	.	.	.	.	/	/	/	/	/	/
O=C(c1cc([N+](=O)[O-])ccc1N1CCCCC1)N1CCc2ccccc21	.	.	.	/	/	/	/	/	/	/
CCn1c(=O)cc(SCC(=O)NCC2CCCO2)c2ccccc21 (stereo not drawn)	/	.	.	.	/	/	/	/	/	/
Cc1cc(C)c2nc(SC3CCOC3=O)cc(C)c2c1 (stereo not drawn)	11	.	.	.	.	?	.	0.0115	.	?
Cc1ccc(-c2oc3ccccc3c(=O)c2O)cc1	106	.	.	/	0.0099	0.1	0.081	0.095	0.097	0.08
CC(C)n1c(O)c(N=NC(=O)C2COc3ccccc3O2)c2ccccc21 (stereo not drawn)	10	.	.	.	.	0.028	.	0.03	0.031	0.026
Cc1cc(-c2ccccc2)c(C#N)c(=S)[nH]1	6.9	.	.	/	0.017	0.028	.	0.016	.	0.012
COCc1c(C(=O)OC)nnn1-c1ccc(C(F)(F)F)cc1[N+](=O)[O-]	.	.	/	.	/	/	/	/	/	/
N#C/C(=N\Nc1ccc(Cl)cc1)C(=O)c1ccsc1	.	/	.	/	/	/	/	/	/	/
O=c1nc(Nc2cccc(Cl)c2)oc2cc(Cl)oc(=O)c12	-4.53	/	.	/	.	.	.	.	?	.
CC(C)Cn1c(SCC(=O)Nc2cccc(S(N)(=O)=O)c2)nc2ccccc2c1=O	5.71	.	.	.	.	0.0176	.	0.0095	?	0.0106
COc1ccc2nc(SCCC(=O)O)cc(C)c2c1	.	/	.	/	/	/	/	/	/	/
CC1CCCCN1C(=O)CSc1nnc(-c2c[nH]c3ccccc23)o1 (stereo not drawn)	-3.3	.	.	.	.	.	0.023	.	.	.
O=C(CCS(=O)(=O)CCN1CCOCC1)NCNC(=O)CCS(=O)(=O)CCN1CCOCC1	.	.	/	.	/	/	/	/	/	/
SMILES	Cl transport mod	PKD1 inh	Rad51 HR inh	ROMK mod	KCC2 sec1	KCC2 bumet counter	KCC2 sec2	HEK counter1	KCC2 ouabain	HEK counter2
CCCNc1nc(Cl)nc(NCc2cccnc2)n1	.	/	.	.	/	/	/	/	/	/
Cn1cc(C(=O)c2ccccc2)cc1-c1nc2ccccc2n1C	.	.	.	.	/	/	/	/	/	/
CC(OC(=O)c1ccc(S(=O)(=O)NCc2ccco2)cc1)C(=O)Nc1ccc(Cl)cn1 (stereo not drawn)	.	.	.	.	/	/	/	/	/	/
CCOC(=O)N1CCN(Cc2nc(N)nc(Nc3ccc(OC)cc3)n2)CC1	/	.	.	/	/	/	/	/	/	/
CCOC(=O)N1CCN(C(=O)CCCn2c(=S)[nH]c3ccccc3c2=O)CC1	.	.	.	.	/	/	/	/	/	/
O=C(CCCn1c(=S)[nH]c2ccc(Br)cc2c1=O)NCC1CCCO1 (stereo not drawn)	/	.	.	/	/	/	/	/	/	/
O=C(CSc1ccc(-c2ccccc2)nn1)Nc1ccc2c(c1)OCCO2	-6.2	.	/	.	.	.	0.022	.	0.014	.
O=C(CN1CCN(c2ccccc2F)CC1)c1c[nH]c2ccccc12	-4.3	.	/	/	.	.	.	.	.	0.011
O=C(O)c1cccc(-n2c(-c3cnccn3)n[nH]c2=S)c1	.	.	.	.	/	/	/	/	/	/
CCOC(=O)C1CCCN(C/C(O)=C(\C#N)c2nc(-c3ccc(Cl)cc3)cs2)C1 (stereo not drawn)	-3.5	.	.	/	.	.	0.024	.	0.018	.
Cn1cnc([N+](=O)[O-])c1NCc1ccccc1	-3.96	/	.	/	.	.	0.0238	.	?	.
Cc1ccc(N=C2NC(=O)/C(=C/C=C/c3ccco3)S2)cc1	.	.	.	.	/	/	/	/	/	/
COc1ccc(C2=NC(=O)/C(=C\c3cc(OC)c(OC)c(OC)c3)O2)cc1	.	.	.	.	/	/	/	/	/	/
O=C(CSc1ccccc1C(=O)NCc1ccccc1)NC1CCCCCCC1	-4.01	.	.	/	.	?	0.0212	.	?	.
COc1ccc(C(=O)N=c2sc3c(C)ccc(OC)c3n2C)cc1	.	.	.	/	/	/	/	/	/	/
COc1cc(C)nc(NC(=S)N(C)C(=O)c2ccccc2)n1	6.22	/	.	/	.	0.0187	.	0.01	.	0.0116
COc1ccc(/C(O)=C/Sc2nnc(Cc3ccccc3)o2)cc1	-4.9	.	/	.	.	.	0.025	.	0.013	?
c1ccc2c(c1)[nH]c1c(N3CCC4(CC3)OCCO4)ncnc12	/	.	.	.	.	.	.	.	.	.
COc1ccc(CNC(=O)c2cc3c(=O)n4ccccc4nc3n(Cc3ccco3)c2=N)cc1	.	.	/	/	/	/	/	/	/	/
CCS(=O)(=O)N1CCN=C1SCc1cccnc1	.	.	.	.	/	/	/	/	/	/
COc1ccccc1NC(=O)CSc1nccc(=O)[nH]1	.	.	.	/	/	/	/	/	/	/
